# Bioassay records (PubChem)
# PAX8 reporter: inhibitors of PAX8 transcriptional activity in RMG-I cells; AID 652154; inhibition, % at 12.6 µM; hit rate 1.2% among 360,000; RMG-I TPO-luciferase reporter, SteadyGlo, 24 h;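 active = mean replicate inhibition at least 60% with every replicate also reaching 60%; inconclusive = only one of the two criteria is met; inactive = mean below 60% and not all replicates reaching 60%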;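 note: luciferase light reporting Pax8 driven TPO promoter activity; plate controls were median of neutral control wells for no effect and mitoxantrone controls for full effect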
# Env fusion inh: inhibitors of HIV Env-mediated cell fusion; inhibition, % at 12.3 µM; hit rate 1.1% among 360,000; HeLa-JRFL Env/CEM21 cell fusion, luciferase; AID 651610;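 active = mean replicate inhibition score of at least 50 and every replicate individually at or above 50; inconclusive = only one of the two criteria met; inactive = mean below 50 and not all replicates reaching 50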;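 note: 0% = plate neutral controls and 100% = maraviroc near 300 nM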
# N-glyco inh: blocks N-linked glycosylation in D54 reporter cells; D54 ERlucT glycosylation luciferase reporter, 24 h; percent of 100 nM tunicamycin response; reporter increase, % at 12.5 µM; hit rate 0.23% among 360,000;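 active = mean luciferase reporter signal, scaled so untreated is 0 and the glycosylation-blocking control 100, at or above a set limit in every replicate; inconclusive = mean reaches the limit but not every replicate does; inactive = mean below the limit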;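 note: luciferase carries N-glycosylation sites so blocking glycosylation raises the light; 0% = median of neutral control wells and 100% = median of 100 nM tunicamycin wells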
# PfHsp90 yeast 2: growth inhibition of yeast expressing Plasmodium Hsp90; inhibition, % at 9.4 µM; S. cerevisiae expressing PfHsp90, BacTiter-Glo ATP, 48 h; yeast lacking PDR1 and PDR3 efflux regulators; hit rate 0.32% among 310,000;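 active = every replicate shows inhibition above about 80%, whatever the replicate mean, limit read from the data; inconclusive = mean inhibition reaches the set limit but some replicate falls short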;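 note: 0% = DMSO neutral controls and 100% = 20 µM radicicol positive controls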
# Arrestin-AP2 inh: human beta-arrestin and AP2 interaction inhibition; hit rate 0.31% among 340,000; inhibition, % at 10 µM; FITC-arrestin peptide / GST-AP2 beads, flow cytometry; AP2 beta2 appendage carries R879A mutation;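 active = inhibition above a set limit, near 3 SD of compounds lacking own fluorescence, cut at about 54% in these data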;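 note: plate controls were DMSO wells for no effect and 5 µM unlabelled arrestin peptide for full effect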
#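 test system = AP2 appendage R879A on GSH beads | buffer or medium = PBS plus Tween 20 (0.05%) and BSA (0.1%) | incubation = 12 min plus 1 h, RT | detection = bead flow cytometry, FITC channel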
# Rtt109 HAT inh: inhibitors of Candida albicans Rtt109/Vps75 histone acetyltransferase. purified Rtt109/Vps75, ThioGlo CoA-SH fluorescence, 4 h. inhibition, % at 34.9 µM. AID 540336. Q5AAJ8. hit rate 0.16% among 330,000;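 active = inhibition of at least 50% in every replicate; inconclusive = best replicate reaches 50% inhibition but some replicates fall short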
# Target sequence (Q5AAJ8 whole entry, looked up): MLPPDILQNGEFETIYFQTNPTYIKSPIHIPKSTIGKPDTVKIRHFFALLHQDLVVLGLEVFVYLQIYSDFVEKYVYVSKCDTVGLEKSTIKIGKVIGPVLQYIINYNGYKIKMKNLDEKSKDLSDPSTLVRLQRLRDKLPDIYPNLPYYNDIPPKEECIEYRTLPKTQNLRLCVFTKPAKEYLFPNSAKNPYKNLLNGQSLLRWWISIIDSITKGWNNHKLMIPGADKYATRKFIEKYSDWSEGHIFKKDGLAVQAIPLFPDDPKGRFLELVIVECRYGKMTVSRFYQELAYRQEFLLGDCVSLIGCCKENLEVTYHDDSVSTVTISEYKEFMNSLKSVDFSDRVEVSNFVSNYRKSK
# * hit, by the source's call; ? = inconclusive; . = no result shown; ! = not active in a repeat; [ ] = dose if it differs, or a comment. Most compounds without a hit are left out; they make up all but 2.3% or so of the library.
SMILES,PAX8 reporter,Env fusion inh,N-glyco inh,PfHsp90 yeast 2,Arrestin-AP2 inh,Rtt109 HAT inh
C[C@@H]1CCCCO[C@@H](CN(C)Cc2ccc(C(F)(F)F)cc2)[C@H](C)CN([C@@H](C)CO)C(=O)c2cc(NC(=O)Nc3ccc4c(c3)OCO4)ccc2O1,72*,55*[16.7 µM],.,.,.,.
COc1ccc(C#Cc2ccc([C@@H]3[C@H](CO)N4CCCCN(C(=O)Nc5ccc(F)cc5)C[C@@H]34)cc2)cc1,107*,.,.,.,.,.
COc1cccc2cc(-c3nc(-c4cccs4)cs3)c(=O)oc12,-186,-352,-1,-8,99*,-3
COc1ccc(-c2cn(CC[C@@H]3CC[C@H](NC(=O)Cc4ccccn4)[C@@H](CO)O3)nn2)cc1,78*!,-5[16.7 µM],.,.,.,.
O=C(C[C@H]1C[C@H]2c3cc(NC(=O)c4cccnc4)ccc3O[C@H]2[C@@H](CO)O1)NC1CCCCC1,-14,-10[16.7 µM],.,.,.,.
O=S(=O)(NCC[C@H]1CC[C@H](NS(=O)(=O)c2ccccc2Cl)[C@H](CO)O1)c1ccc(Cl)cc1,9,58*[16.7 µM],.,.,.,.
C[C@H](CO)N1C[C@H](C)[C@H](CN(C)C(=O)Nc2cccc3ccccc23)Oc2ncc(-c3ccc(F)cc3)cc2C1=O,16,39*[16.7 µM],.,.,.,.
Cc1ccc(S(=O)(=O)N(C)C[C@@H]2Oc3ccc(NC(=O)Cc4cn(C)c5ccccc45)cc3CC(=O)N([C@H](C)CO)C[C@@H]2C)cc1,3,74*[16.7 µM],.,.,.,.
O=C(/C=C/Sc1ccccc1)c1ccc(Cl)cc1,.,.,44*,9,-6,-1
OC(COc1ccc(Cl)cc1)CN1CCC(Cc2ccccc2)CC1 (centres undefined),11,6,1,1,8,3
O=C(Oc1c(CN2CCOCC2)cc(Cl)c2cccnc12)c1ccccc1Cl,46,8,-11,7,10,-1
COc1ccc(C(=O)/C=C/C(=O)N(CC(=O)NC2CCCCC2)Cc2cccs2)c(O)c1,60,-118,-9,94*,1,-4
COc1ccc(COc2cc(-c3cccc(OC)c3)nc3ccc(NC(=O)c4ccccc4)cc23)cc1,29,27,-3,8,-4,-8
C[C@H](CO)N1C[C@H](C)[C@H](CN(C)C(=O)Nc2cccc3ccccc23)Oc2ccc(NC(=O)C3CC3)cc2CC1=O,3,0[16.7 µM],.,.,.,.
CN(C)CC#Cc1ccc([C@@H]2[C@H]3CN(C(=O)C4CC4)CCCCN3[C@H]2CO)cc1,-3,.,.,.,.,.
C[C@@H]1CCCCO[C@@H](CN(C)S(=O)(=O)c2ccc(F)cc2)[C@@H](C)CN([C@H](C)CO)C(=O)c2cc(NC(=O)Cc3ccccc3)ccc2O1,0,20[16.7 µM],.,.,.,.
COc1cc(NC(=O)C(Cc2ccccc2)n2cccc2)cc(OC)c1 (centres undefined),-6,18,-2,3,9,52*
C=C(CCC(=O)c1ccccc1)C(=O)c1ccccc1,16,-3,-9,0,.,-17
CN(C)CCCN1C(=O)c2cccc3c([N+](=O)[O-])ccc(c23)C1=O,16,.,57*,-3,18,-15
O=C(O)c1ccc(N/N=C/c2ccc(-c3ccccc3)cc2)cc1,-59,-203,-5,98*,9,24
C[C@@H]1CN([C@H](C)CO)C(=O)Cc2cc(NC(=O)CCN3CCOCC3)ccc2O[C@@H]1CN(C)C(=O)Nc1ccc2c(c1)OCO2,-18,-29[16.7 µM],.,.,.,.
COc1ccc(CC(=O)NNC(=O)c2ccccc2)cc1OC,-15,.,2,-4,2,8
CCCC(=O)Nc1ccc2c(c1)C(=O)N(C)C[C@H](OC)[C@H](C)CN(Cc1ccccc1)[C@H](C)CO2,.,0[16.7 µM],.,.,.,.
C[C@@H]1CN([C@@H](C)CO)S(=O)(=O)c2ccc(Br)cc2O[C@@H]1CN(C)C(=O)C1CCC1,.,10[16.7 µM],.,.,.,.
Cc1ccc(S(=O)(=O)Nc2ccc3c(c2)CC(=O)N([C@H](C)CO)C[C@H](C)[C@@H](CN(C)Cc2ccc(Cl)c(Cl)c2)O3)cc1,82*,11[16.7 µM],.,.,.,.
SMILES,PAX8 reporter,Env fusion inh,N-glyco inh,PfHsp90 yeast 2,Arrestin-AP2 inh,Rtt109 HAT inh
COC(=O)c1cccc(CC2(C)C(=O)Nc3cc(-c4ccccc4Cl)ccc32)c1 (centres undefined),-117,90*,-2,.,.,.
CN(C)CC(=O)N1CCCCN2[C@H](C1)[C@@H](c1ccc(/C=C/c3ccccc3)cc1)[C@@H]2CO,52,.,.,.,.,.
C[C@H]1CN([C@@H](C)CO)C(=O)CCCn2cc(nn2)CO[C@H]1CN(C)S(=O)(=O)c1ccc(F)cc1,.,27[16.7 µM],.,.,.,.
O=C(COc1ccc(-c2nnco2)cc1)Nc1ccc(C(F)(F)F)cc1,1,55*,-2,20,-1,3
N#CC1c2ccccc2C=CN1C(=O)N(c1ccccc1)c1ccccc1 (centres undefined),78*,-19,5,-5,10,-8
O=C(Nc1ccc(F)cc1)N1CC(=O)N2[C@H](C1)[C@H](c1ccc(C#Cc3ccc(F)cc3)cc1)[C@@H]2CO,68*,.,.,.,.,.
O=S(=O)(c1ccccc1F)N1CC[C@@H]2[C@@H](CO)Nc3ccc(C4=CCCCC4)cc3[C@@H]21,83*,.,.,.,.,.
COc1cccc(C(=O)Nc2ccc3c(c2)C(=O)N(C)C[C@H](OC)[C@H](C)CN(C(=O)C2CCCC2)[C@@H](C)CO3)c1,-3,.,.,.,.,.
CC(=NNC(=S)N1CC2CCC(CC2)C1)c1ccccn1,-17,9,-10,.,.,.
C[C@H]1CN([C@@H](C)CO)C(=O)c2cccc(NC(=O)NC3CCCCC3)c2O[C@@H]1CN(C)S(=O)(=O)c1ccc(Cl)cc1,-1,.,.,.,.,.
O=[N+]([O-])CC(c1ccccc1)c1c[nH]c2ccccc12 (centres undefined),31,21,9,.,33,.
COCC(=O)N(C)C[C@H]1Oc2ncc(C3=CCCC3)cc2C(=O)N([C@H](C)CO)C[C@@H]1C,-14,4[16.7 µM],.,.,.,.
Cc1ccc(S(=O)(=O)Nc2cc(Cl)c(O)c3ncccc23)cc1,84*,54,-3,104*,-2,?
Cc1cccc(C)c1NC(=O)C1(C)CN(S(C)(=O)=O)CC(=O)N1CCc1ccccc1F (centres undefined),-4,57*,.,.,.,.
Cn1c(-c2ccccc2)c(C#Cc2ccc(N)cc2)c2ccccc21,6,70*,0,-24,3,-2
COC(=O)C1C(=O)C=C(Nc2ccc(F)cc2)CC1c1ccc(OC)cc1 (centres undefined),-56,-18,1,11,-1,-4
C=CCn1c(SCC(=O)NCCc2ccccc2)nc2c([nH]c3ccccc32)c1=O,.,57*,.,0,-12,-3
CCN1CCN(c2nc(-c3cccs3)nc3ccccc23)CC1,134*,.,-2,-4,-3,-6
COc1ccccc1NC(=O)Nc1ccc2c(c1)C(=O)N(C)C[C@@H](OC)[C@@H](C)CN[C@@H](C)CO2,-9,-4[16.7 µM],.,.,.,.
C[C@@H]1CN([C@@H](C)CO)C(=O)c2cccc(NS(=O)(=O)c3ccc(F)cc3)c2O[C@@H]1CN(C)Cc1ccc(-c2ccccc2)cc1,75*,75*[16.7 µM],.,.,.,.
